# Compound activity deposited in PubChem by Broad Institute.
# Most compounds without a hit are left out; they make up all but 3.8% or so of the library.
# FN deposition inh: fibronectin deposition inhibition | 0.086% of 350,000 active | AH1F fibroblasts, Alexa488-fibronectin deposition fluorescence, overnight | inhibition, % at 12.6 µM;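 active = mean inhibition across replicates of 30% or more, regardless of how many single replicates reach that level; inconclusive = mean under 30% yet at least half of replicates reach 30%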;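 note: positive control wells lacked labelled fibronectin entirely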
#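 Material: AH1F fibroblast monolayer depositing Alexa488-labelled fibronectin into matrix | Input: 10000 AH1F cells/well | Medium: DMEM plus 2% serum, read in PBS | Reagent: Alexa488-fibronectin, 24 nM final in well | Compound dosing: One dose per compound, pinned | Schedule: 1 h adhesion, overnight exposure | Measured by: Fluorescence at 485 nm excitation, 525 nm emission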
# SIRT5 inh: sirtuin-5 (human) deacylase inhibition. Q9NXA8. Purified SirT5, succinyl-peptide AMC, trypsin-coupled fluorescence. inhibition, % at 15 µM. 1.1% of 330,000 active; in the data active = inhibition above about 15%; inconclusive = no clear call, values can overlap the other calls
# Target sequence (Q9NXA8 whole entry, looked up): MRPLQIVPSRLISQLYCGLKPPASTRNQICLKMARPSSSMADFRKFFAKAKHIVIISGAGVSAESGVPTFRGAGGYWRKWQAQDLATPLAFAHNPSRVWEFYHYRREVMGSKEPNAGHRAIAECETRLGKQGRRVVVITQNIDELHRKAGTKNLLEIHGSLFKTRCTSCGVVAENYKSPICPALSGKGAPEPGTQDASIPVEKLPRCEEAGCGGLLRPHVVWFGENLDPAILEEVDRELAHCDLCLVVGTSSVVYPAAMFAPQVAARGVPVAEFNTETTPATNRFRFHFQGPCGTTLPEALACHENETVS
# ARNT TACC3 PPI: ARNT/TACC3 interaction disruption | AID 623870 | AlphaScreen His-ARNT PAS-B/GST-TACC3 binding, luminescence; TACC3 fragment carries E629A point mutation | 0.66% of 390,000 active | Q9Y6A5 | inhibition, % at 9.99 µM;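 active = mean inhibition of replicates at least 50% and at least half of replicates each reaching 50%; inconclusive = half or more replicates reach 50% but mean below 50%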;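 note: 0% = complete ARNT plus TACC3 wells and 100% = ARNT alone without TACC3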
# FGF22 binding: FGF22 (human) thermal shift binding | 1.5% of 340,000 active | AID 651658 | recombinant FGF22 thermal shift, SYPRO orange fluorescence; percent of sucrose octasulfate shift, DMSO zero | activity (Tm shift, normalised), % at 9.99 µM;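 active = mean Tm shift, scaled 0 neutral to 100 positive control, at about 1.3% or above, every replicate too, limit read from the data; inconclusive = no clear call, values can overlap the other calls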
# Target sequence (Q9HCT0 whole entry, looked up): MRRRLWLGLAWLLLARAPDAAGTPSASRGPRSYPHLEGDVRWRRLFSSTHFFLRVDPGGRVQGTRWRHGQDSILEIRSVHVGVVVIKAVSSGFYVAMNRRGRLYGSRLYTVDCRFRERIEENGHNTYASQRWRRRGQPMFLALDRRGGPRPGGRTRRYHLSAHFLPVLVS
# DENV2 CPE rescue: DENV2-induced cell death inhibition; AID 651640; DENV2-infected cells, cytopathic effect rescue, plate reader; 1.7% of 350,000 active; CPE inhibition, % at 9.99 µM; in the data active = CPE inhibition above about 20%, passing the limit was not always enough; inconclusive = no clear call, values can overlap the other calls; tested in BHK-21 cells;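 note: 0% = median of neutral control wells and 100% = median of positive control wells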
# XiGFP reactiv: X-chromosome reactivation activator; XiGFP mouse fibroblasts, % GFP-positive cells imaging, 3 d; cells co-treated with 5-aza-dC sensitizer; scaled so ellipticine positive control = 100%; 0.055% of 360,000 active; activation, % at 7.58 µM; AID 743238;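 active = mean normalized replicate activation at least 10% and every replicate at or above 10%; inconclusive = only one of the two criteria met; inactive = mean below 10% and not all replicates reach 10%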;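 note: 0% = median of on-plate neutral control wells and 100% = ellipticine 6 µM median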
#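 material = 68-5-11 XiGFP fibroblast line | medium = DMEM plus 5-aza-dC sensitizer | schedule = 3 days compound exposure | benchmarks = positive control ellipticine, 6 µM final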
# Numbers without * were called inactive; u = inconclusive; x = not tested or not shown.
SMILES,FN deposition inh,SIRT5 inh,ARNT TACC3 PPI,FGF22 binding,DENV2 CPE rescue,XiGFP reactiv
CC=Cc1ccc2n(c1=O)C[C@H]1[C@H](CO)[C@@H](C(=O)N[C@@H](C)c3ccccc3)[C@@H]2N1CC1CC1 (mixture of isomers),x,-5,-6,0,-6,0
Cc1cc(/C=N/NC(N)=S)c(C)n1-c1ccc(Cl)c(Cl)c1,-10,-3,x,0,0,5
COc1ccc(NC(=O)c2nc(S(=O)(=O)Cc3cccc(C)c3)ncc2Cl)c(OC)c1,48*,-4,-3,0,0,0
COc1ccccc1C1=NC(c2ccc(C)cc2)N=C1C (configuration not stated),3,-5,-6,44*,u,0
CCOC(=O)C1CCN(C(=O)Cn2cc(C(=O)OC)c3ccccc32)CC1,-6,18*,-1,0,20,0
O=C(C[C@@H]1CC[C@H]2[C@@H](COC[C@H](O)CN2CCC(F)(F)F)O1)N1CCC(Cc2ccccc2)CC1,2,17*,-6,0,7,0
Cc1c(CCO)c(=O)n(-c2ccccc2)n1S(=O)(=O)c1c(Cl)cc(Cl)cc1Cl,6,x,57*,x,x,x
C[C@@H]1CN([C@H](C)CO)C(=O)c2cc(NC(=O)CCC(F)(F)F)ccc2O[C@@H]1CN(C)CC1CC1,x,-1,1,0,-4,0
CCCNC(=O)N1CC2(CCN(S(=O)(=O)CC)CC2)c2c([nH]c3cc(OC)ccc23)[C@@H]1CO,4,1,x,0,31*,0
CCCCNC(=O)CSc1nc2c(sc(=S)n2-c2cc(Cl)ccc2OC)c(=O)[nH]1,-2,-2,-2,1.4*,0,0
COc1ccc2c3c(n(C)c2c1)[C@@H](CO)N(C(=O)c1cccnc1)CC31CN(S(C)(=O)=O)C1,x,0,x,1,14,0
CCOc1cccc(C(=O)Nc2ccc(N(CC)CC)cc2)c1,30*,x,14,x,x,x
O=C(NCCCn1ccnc1)C(=O)NCC1OCCN1S(=O)(=O)c1ccc(Br)cc1 (configuration not stated),x,3,1,0,4,0
O=C(/C=C\c1ccccc1)Oc1cccc2cccnc12,9,-1,x,0,1,0
Cn1cc([N+](=O)[O-])c(C(=O)Nc2ccc(C(=O)N3CCCCC3)cc2)n1,-2,-5,1,0,39*,0
COc1ccc([C@H]2CC=CC[C@H](C)Oc3ccccc3C(=O)N(C)[C@H](C)C(=O)N2)c(OC)c1 (mixture of isomers),6,x,x,x,x,0
O=C(c1cc2c(c(-c3cccc(Br)c3)n1)[C@H](CCO)NC2)N1CCCCC1,2,2,x,x,35*,0
CCN1CCN(CC(=O)N2N=C(c3cccs3)CC2c2ccc(OC)cc2)C(=O)C1=O (configuration not stated),x,3,-8,43*,11,0
Cn1nc(C(=O)N2CCN(c3ccccc3F)CC2)c2c1-c1ccccc1S(=O)(=O)C2,-9,-2,0,0,-3,0
Cc1ccc(C(=O)NCc2ccccn2)cc1NC1=NC2CS(=O)(=O)CC2S1 (configuration not stated),1,-10,16,0,-7,22*
COC(=O)C[C@@H]1CC[C@H]2[C@H](COc3ccc(NC(=O)Nc4cc(C)cc(C)c4)cc3C(=O)N2C)O1,4,0,1,0,-2,0
C/C=C/c1cnc2c(c1)C(=O)N([C@H](C)CO)C[C@H](C)[C@H](CN(C)C(=O)c1cnccn1)O2,x,12,-5,0,-1,1
CO[C@H]1CN(C)C(=O)c2ccc(NC(=O)Nc3ccccc3F)cc2OC[C@H](C)N(C)C[C@H]1C,7,4,1,0,33*,0
CCOC(=O)Cn1nc(C)n(-c2c(C)cccc2C)c1=O,-26,0,-1,0,-12,0
C[C@@H]1CCCCO[C@H](CN(C)S(C)(=O)=O)[C@@H](C)CN([C@H](C)CO)C(=O)c2cc(NC(=O)Nc3cccc4ccccc34)ccc2O1,x,3,-1,-1,7,0
SMILES,FN deposition inh,SIRT5 inh,ARNT TACC3 PPI,FGF22 binding,DENV2 CPE rescue,XiGFP reactiv
CSCCC(NC(=O)c1ccco1)C(=O)NC1CCCCCC1 (configuration not stated),-5,-4,-2,1,u,0
CN1CCN(C(=S)NC(=O)/C=C/c2ccccc2Cl)CC1,-2,3,2,43*,-3,0
CN(C)C(=O)c1cccc(-c2ccc3c(c2)[C@@H]2[C@@H](CCN2C(=O)c2cccnc2)[C@H](CO)N3)c1,-7,x,9,0,-17,0
O=C(Cc1ccccc1)N[C@H]1CC[C@H](CC(=O)N2CCOCC2)O[C@H]1CO,7,2,5,1,1,0
CCO[C@@H]1OC(C(=O)N2CCCC2)=C[C@H](C2CCCCC2)[C@H]1CCCO,x,0,-2,0,0,x
O=C(Cc1ccccc1)N1CC2(C1)[C@H](c1ccccc1)[C@@H](CO)N2S(=O)(=O)Cc1ccccc1,x,1,x,0,33*,0
COc1ccc(Cc2noc(CN3CCN(Cc4csc(C)n4)CC3)n2)cc1OC,9,-4,-7,x,5,0
C[C@H]1CCCCO[C@H](CN(C)C(=O)Nc2ccc(C(F)(F)F)cc2)[C@@H](C)CN([C@@H](C)CO)C(=O)c2cc(NC(=O)Nc3ccc(F)cc3)ccc2O1,2,17*,2,0,-2,0
COc1ccc2c(c1)[C@]1(C(=O)N2C)C2=C(CCCC2=O)Oc2cc(C)oc(=O)c21,4,x,x,43*,-4,0
COc1ccc(CCn2c(=N)c(C(=O)NCc3ccco3)cc3c(=O)n4ccccc4nc32)cc1OC,7,-5,27*,0,4,x
CN(C)N1C(N)=C(C#N)C(c2ccccc2)C2=C1CC(C)(C)CC2=O (configuration not stated),5,-2,x,0,46*,0
CC(=O)N1CCN(c2ccc(NC(=O)/C=C/c3ccccc3)cc2)CC1,3,0,-4,44*,-2,0
